A short description of data set [1]: melting temperature; fluorescence melt of hairpins on a sequencing array, two-state fit, raised by 9.35 °C to match UV melts. As to conditions: sodium 0.088 M. The method, boiled down:
(§1)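 Folding enthalpy and melting temperature were estimated with bootstrapped two-state fits and combined across four replicates by inverse-variance weighting, with fitted temperatures raised by 9.35 °C to match UV melts. The data were Cy3 fluorescence of library hairpins, with annealed Cy3 and quencher oligos, on a sequenced MiSeq flow cell in 50 mM Na-HEPES pH 8.0, 25 mM NaCl, imaged in 2.5 °C steps up to 60 °C and normalised to pre-quench Cy3 and control constructs.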

Data set [2] can be described thus: folding enthalpy; higher = less favourable; fluorescence melt of hairpins on a sequencing array, two-state fit. The note with it: sodium 0.088 M. The method, boiled down:
as §1

As for GACCATGGAAACATGATC ((.((((....)))).)), the Tm in data set [1] turned out to be 35.4 °C. In data set [2], the folding enthalpy is -23.2 kcal/mol.
With GTGGAAGGAAACTTCTAC ((.((((....)))).)), the Tm in data set [1] came to 39.3 °C. For the same sequence, in data set [2], the folding enthalpy is -27.8 kcal/mol.
In the same order, the values of CGCCCGGAAACGGAAGCG ((((((....)))..))) are 49.3 °C and -30.8 kcal/mol.
For GATTTTGGAAACGAAATC (((((.(....).))))) the same measures were 39.6 °C and -34.9 kcal/mol.
In the same order, the values of GGAGTCGAAAGACCTTCC ((((((....)))..))) are 40.6 °C and -22.5 kcal/mol.
On to GACGGCGAAAGCCTGGTC ((((((....)))..))), for which, in data set [1], the Tm was 49.9 °C. For the same sequence, the folding enthalpy in data set [2] was -15.1 kcal/mol.
For GGATTACGAAAGTAGTCC (((.(((....))).))) the same measures were 50.9 °C and -37.5 kcal/mol.
In the same order, the values of GGGCTCGAAAGAGGCCC ((((((....))).))) are 69 °C and -14.3 kcal/mol.
In the same order, the values of GCCCTGCGAAAGCTAGGC (((..((....))..))) are 55.2 °C and -20.3 kcal/mol.
For the sequence GATCGCCAGGGCGATC ((((((....)))))), the Tm in data set [1] was found to be 68.3 °C. The folding enthalpy in data set [2] was -31 kcal/mol.
For GCGCTGGGAAACCGGTGC ((.(.((....)).).)) the same measures were 51.5 °C and -42.6 kcal/mol.
For GCATCCCCGAAAGGGTGC (((..(((....)))))) the same measures were 53.5 °C and -17.5 kcal/mol.
For CGAGACGGAAACGTGTCG (((.(((....))).))) the same measures were 52.1 °C and -37.6 kcal/mol.
As for GCGTCAGGAAACTGGTGC ((..(((....)))..)), the Tm in data set [1] was found to be 41.6 °C. Besides, the folding enthalpy in data set [2] is -27.1 kcal/mol.
For GCGGGCGAAAGCCCACGC ((((((....)))..))) the same measures were 65.5 °C and -14 kcal/mol.
For GCAAAGGGAAACCTCTGC (((.(((....))).))) the same measures were 33.8 °C and -19.1 kcal/mol.
In the same order, the values of GGTACAGAAATGTACC ((((((....)))))) are 53 °C and -38 kcal/mol.
For the sequence GCATATGGAAACACATGC ((((.((....)).)))), in data set [1], the Tm is 35.8 °C. For the same sequence, in data set [2], the folding enthalpy was -26.8 kcal/mol.
For GATCGTTACACGATC ((((((...)))))) the same measures were 58.4 °C and -36.1 kcal/mol.
Take GTTGAAGGAAACTTTAAC (((.(((....))).))): the Tm in data set [1] was found to be 32.1 °C. Further, the folding enthalpy in data set [2] was -17.7 kcal/mol.
For the sequence GATCAGCTACTGATC ((((((...)))))), the Tm in data set [1] is 49.1 °C. Also, the folding enthalpy in data set [2] is -35.2 kcal/mol.
In the same order, the values of CGAGGTCGGAAACGATCG (((..(((....)))))) are 41.2 °C and -21 kcal/mol.
For GTCTGCCGAAAGGCTGAC (((.(((....))).))) the same measures were 62.1 °C and -30.5 kcal/mol.
For GTTGGTGGAAACGTCAAC ((((..(....)..)))) the same measures were 33.5 °C and -16.1 kcal/mol.
Take GATCGGATTACCGATC ((((((....)))))): the Tm in data set [1] was 58.2 °C. Besides, the folding enthalpy in data set [2] is -38.7 kcal/mol.
In the same order, the values of GCATTCACGAAAGTGTGC (((..(((....)))))) are 37.6 °C and -18.2 kcal/mol.
With GCTCCTGAAAAGGAGC ((((((....)))))), the Tm in data set [1] came out at 68.5 °C. The folding enthalpy in data set [2] was -42.6 kcal/mol.
For the sequence GCGAGGTATCGC ((((....)))), the Tm in data set [1] came out at 55.6 °C. Also, the folding enthalpy in data set [2] is -21.6 kcal/mol.
As for GTCGTACCGAAAGGTGAC (((..(((....)))))), the Tm in data set [1] amounted to 42.8 °C. Besides, the folding enthalpy in data set [2] is -18.6 kcal/mol.
In the same order, the values of GATCAGCGTTCTGATC ((((((....)))))) are 49.8 °C and -37.3 kcal/mol.
For GATCCGGTACCGGATC ((((((....)))))) the same measures were 64.5 °C and -43.4 kcal/mol.
GGGTTCGAAAGAATCCCC ((((((....)))..))): the Tm in data set [1] came out at 50.6 °C. In addition, the folding enthalpy in data set [2] was -15.9 kcal/mol.
For GATCCCCAGGGGGATC ((((((....)))))) the same measures were 65.5 °C and -29 kcal/mol.
For GCAAACCGAAAGGTATGC (((.(((....))).))) the same measures were 53.4 °C and -37.5 kcal/mol.
For the sequence GAGGCCGAAAGGCTCCTC ((((((....)))..))), the Tm in data set [1] was 40.8 °C. The folding enthalpy in data set [2] was -10.2 kcal/mol.
In the same order, the values of GCATAGCGAAAGCTGTGC (((.(((....))).))) are 59.9 °C and -50.8 kcal/mol.
For the sequence GGGTTGTCGAAAGACCCC (((..(((....)))))), the Tm in data set [1] is 42.7 °C. In data set [2], the folding enthalpy was -20.5 kcal/mol.
In the same order, the values of GGTTACGAAAGTATCACC ((((((....)))..))) are 28.2 °C and -12.5 kcal/mol.
In the same order, the values of GTCGCAGGAAACCGCAAC ((.((.(....).)).)) are 25.8 °C and -12.8 kcal/mol.
For GATCATTCGATGATC ((((((...)))))) the same measures were 47.2 °C and -35.8 kcal/mol.
With GTGATGGCGAAAGCCCAC (((..(((....)))))), the Tm in data set [1] amounted to 41.2 °C. Also, in data set [2], the folding enthalpy was -14.6 kcal/mol.
Take GGGCACGAAAGTGACCC ((((((....))).))): in data set [1], the Tm stood at 66.8 °C. Further, the folding enthalpy in data set [2] is -13.2 kcal/mol.
For GATCTAGTCGTAGATC ((((((....)))))) the same measures were 44.3 °C and -27.9 kcal/mol.
For GAAGAAGGAAACTCCTTC ((((.((....)).)))), in data set [1], the Tm was 30.7 °C. The folding enthalpy in data set [2] is -19.2 kcal/mol.
As for CGCTTGCGGAAACGCGCG (((..(((....)))))), the Tm in data set [1] came to 51.3 °C. Also, the folding enthalpy in data set [2] was -10.8 kcal/mol.
In the same order, the values of GCTGGCGGAAACGCCAAC (.(((((....))))).) are 43.7 °C and -11.2 kcal/mol.
In the same order, the values of GATCACCCGCGTGATC ((((((....)))))) are 54.5 °C and -48.3 kcal/mol.
For GATCGATACTCGATC ((((((...)))))) the same measures were 51.3 °C and -41.3 kcal/mol.
Consider GGCCTCGGAAACGGGGCC ((((.((....)).)))), for which the Tm in data set [1] turned out to be 66.6 °C. In addition, the folding enthalpy in data set [2] is -35.3 kcal/mol.
In the same order, the values of GGCAACGGAAACGTTACC ((.((((....)))).)) are 45.1 °C and -29.8 kcal/mol.
For GACGTTGGAAACGACGTC (((((.(....).))))) the same measures were 55.8 °C and -35.1 kcal/mol.
In the same order, the values of GTCGCGCGAAAGCGAGAC (((.(((....))).))) are 68.2 °C and -25.4 kcal/mol.
Consider GGCAGGTCGAAAGACGCC (((..(((....)))))), for which, in data set [1], the Tm came to 53.5 °C. Further, the folding enthalpy in data set [2] is -24 kcal/mol.
In the same order, the values of GTCGGTGGAAACACTGGC (.(.(((....))).).) are 42.8 °C and -27.8 kcal/mol.
In the same order, the values of GGTTCCCGAAAGGGACC (((.(((....)))))) are 59.9 °C and -23 kcal/mol.

Values taken from the array DNA melting data of Ke et al. (doi:10.1101/2024.01.08.574731).
